Measurements as given in PMC5928661 (Molecular Medicine Reports, 2018).

What was measured:
[1] = system: HepG2.A64 cells; test: Cell proliferation; assay type: cell-based, human; conditions: HepG2.A64, CCK-8, 96 h
In short: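 HepG2-derived cells carrying ETV-resistant HBV, kept in DMEM with 10% FBS, penicillin-streptomycin and 300 µg/ml geneticin at 37°C, 5% CO2. Seeded at 3×10^3 cells/well; after 24 h, drug dilution series in conditioned medium were added and renewed every other day for 4 days. CCK-8 was added, then 1~4 h incubation and absorbance at 450 nm. Five replicates, three independent experiments; IC50 calculated.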

[2] = system: wild-type HBV (HepG2.4D14 cells); test: Cell-based antiviral assay, supernatant HBV DNA by qPCR; conditions: Hepatitis B virus, 96 h, read-out: EC50 against HBV
[3] = target: T1, MRP4 (HepG2.A64 cells) (Homo sapiens, UniProt O15439); assay type: in vitro ADME; conditions: HepG2.A64, drug 4 days, 5 µM MK571 4 h, LCMS
T1 sequence (O15439 1-1325): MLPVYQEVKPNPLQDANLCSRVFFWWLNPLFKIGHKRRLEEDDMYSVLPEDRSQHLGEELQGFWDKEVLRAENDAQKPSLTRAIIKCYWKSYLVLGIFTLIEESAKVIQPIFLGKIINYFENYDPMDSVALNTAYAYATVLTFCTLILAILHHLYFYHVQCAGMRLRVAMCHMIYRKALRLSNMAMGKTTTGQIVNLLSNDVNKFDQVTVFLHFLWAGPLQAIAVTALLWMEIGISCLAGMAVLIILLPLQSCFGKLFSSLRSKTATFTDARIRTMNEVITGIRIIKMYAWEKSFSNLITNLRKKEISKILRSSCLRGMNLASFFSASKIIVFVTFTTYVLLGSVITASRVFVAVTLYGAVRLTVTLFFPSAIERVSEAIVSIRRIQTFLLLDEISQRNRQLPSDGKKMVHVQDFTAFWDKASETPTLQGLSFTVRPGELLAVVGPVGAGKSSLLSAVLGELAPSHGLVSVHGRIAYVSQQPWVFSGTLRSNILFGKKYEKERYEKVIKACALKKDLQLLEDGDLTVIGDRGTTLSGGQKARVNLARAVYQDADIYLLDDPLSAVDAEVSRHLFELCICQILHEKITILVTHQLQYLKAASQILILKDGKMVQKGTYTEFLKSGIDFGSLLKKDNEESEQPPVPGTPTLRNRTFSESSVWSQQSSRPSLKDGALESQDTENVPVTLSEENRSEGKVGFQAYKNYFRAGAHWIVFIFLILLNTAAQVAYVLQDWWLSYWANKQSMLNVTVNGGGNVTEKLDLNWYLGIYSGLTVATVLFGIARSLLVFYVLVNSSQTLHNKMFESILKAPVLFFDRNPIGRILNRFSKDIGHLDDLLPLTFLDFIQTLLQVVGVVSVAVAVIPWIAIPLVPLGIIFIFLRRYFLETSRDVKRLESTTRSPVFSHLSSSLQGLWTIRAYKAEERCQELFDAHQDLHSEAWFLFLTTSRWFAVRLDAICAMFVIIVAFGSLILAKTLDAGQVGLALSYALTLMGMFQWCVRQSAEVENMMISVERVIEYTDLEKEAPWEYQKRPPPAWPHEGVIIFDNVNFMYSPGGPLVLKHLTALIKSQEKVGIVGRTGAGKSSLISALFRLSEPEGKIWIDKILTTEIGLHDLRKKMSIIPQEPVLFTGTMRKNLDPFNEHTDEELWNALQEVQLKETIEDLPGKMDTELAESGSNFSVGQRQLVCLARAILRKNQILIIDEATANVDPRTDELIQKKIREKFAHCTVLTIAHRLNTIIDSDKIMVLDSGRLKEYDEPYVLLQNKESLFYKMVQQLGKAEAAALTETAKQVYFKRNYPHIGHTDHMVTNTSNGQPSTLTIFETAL

[4] = target: T2, MRP4 (HepG2.4D14 cells) (Homo sapiens, UniProt O15439); assay type: in vitro ADME; conditions: HepG2.4D14, drug 4 days, 5 µM MK571 48 h, LCMS
T2 sequence (O15439 1-1325): T1 sequence (O15439 1-1325)

[5] = system: ETV-resistant HBV (HepG2.A64 cells); test: Cell-based antiviral assay, supernatant HBV DNA by qPCR; parameters: species or system hepatitis B virus; conditions: for EC50: Hepatitis B virus, HepG2.A64, 96 h, read-out: EC50 against HBV

| Structure (SMILES) | Doses at which apparent cytotoxicity was observed [1] | EC50 [2] | Extracellular concentration in presence of MK571 vs control (absence of MK571) [3] | Extracellular concentration in presence of MK571 vs control (absence of MK571) [4] | EC50 [5] | Intracellular accumulation in presence of MK571 vs control (absence of MK571) [3] | Intracellular accumulation in presence of MK571 vs control (absence of MK571) [4] | Fold resistance (mutant EC50 to wild-type EC50) ([5]; HepG2.A64 vs HepG2.4D14) |
| --- | --- | --- | --- | --- | --- | --- | --- | --- |
| C=C1[C@H](CO)[C@@H](O)C[C@@H]1n1cnc2c(=O)[nH]c(N)nc21 [ETV, entecavir] | above 10 µM | 0.13 ± 0.02 µM | slightly reduced | slightly reduced | 6.28 ± 0.07 µM |  |  |  |
| C[C@H](Cn1cnc2c(N)ncnc21)OCP(=O)(O)O [TFV, tenofovir] | above 10 µM | 3.24 ± 0.01 µM | slightly reduced | slightly reduced | 11.43 ± 0.09 µM | markedly increased | markedly increased | 3.5 fold |
| Nc1ccn([C@@H]2CS[C@H](CO)O2)c(=O)n1 [LAM, lamivudine] | above 10 µM | 4.14 ± 0.03 µM | slightly reduced | slightly reduced | 5.94 ± 0.2 µM |  |  |  |
| CN(C)C(=O)CCSC(SCCC(=O)O)c1cccc(/C=C/c2ccc3ccc(Cl)cc3n2)c1 (stereo not shown) [MK571, 3-([(3-(2-[7-chloro-2-quinolinyl]ethyl)phenyl]-[(3-dimethylamino-3-oxoporphyl)-thio)-methyl]-thio) propanoic acid] | above 10 µM |  |  |  |  |  |  |  |
